Results as given in article PMC12814486 (Bioorganic & medicinal chemistry, 2025).

How the values were obtained:
human sEH = biological target: T1, human sEH (Homo sapiens, UniProt P34913); experiment: sEH inhibition assay; format: biochemical
T1 sequence (P34913 1-555): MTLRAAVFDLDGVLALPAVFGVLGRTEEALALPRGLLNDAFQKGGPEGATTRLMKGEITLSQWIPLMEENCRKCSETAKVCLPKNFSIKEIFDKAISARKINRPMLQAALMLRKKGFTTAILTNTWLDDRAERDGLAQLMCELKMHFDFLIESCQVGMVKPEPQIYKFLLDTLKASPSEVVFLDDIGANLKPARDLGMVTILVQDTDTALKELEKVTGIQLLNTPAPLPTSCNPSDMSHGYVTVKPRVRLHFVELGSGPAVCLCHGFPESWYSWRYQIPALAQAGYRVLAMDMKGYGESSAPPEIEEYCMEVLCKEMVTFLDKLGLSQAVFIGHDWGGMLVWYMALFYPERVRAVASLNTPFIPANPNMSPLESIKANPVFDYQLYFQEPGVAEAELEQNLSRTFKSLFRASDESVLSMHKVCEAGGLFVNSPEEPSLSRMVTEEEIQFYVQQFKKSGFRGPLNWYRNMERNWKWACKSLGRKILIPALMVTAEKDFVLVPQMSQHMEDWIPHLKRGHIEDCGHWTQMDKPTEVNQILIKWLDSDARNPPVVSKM

[1] = Microsomal stability assay in liver microsomes; format: in vitro ADME; details: mouse, pH 7.4
Procedure, shortened: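 Test compound was taken from a 1 mM DMSO stock. It was preincubated 5 min at 37 °C with liver microsomes in 0.1 M phosphate buffer, pH 7.4. Reaction was started with an NADPH regenerating system (glucose-6-phosphate, NADPH, glucose-6-phosphate dehydrogenase, MgCl2) and quenched with methanol at 0, 10, 20, 30 and 60 min. Samples were centrifuged and read by LC-MS SIM as peak area ratio to internal standard. k = negative slope of ln ratio vs time; CLint = k/P (P = protein concentration). Duplicates or triplicates were averaged.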

Mu opioid (MOR) = Mu opioid (MOR) (Homo sapiens, UniProt P35372); experiment: NIMH PDSP binding screen; details: read-out: Inhibition (%) Mu opioid (MOR)
5-HT1A = biological target: T2, 5-HT1A (Homo sapiens, UniProt P08908); experiment: NIMH PDSP binding screen; details: read-out: Inhibition (%) 5-HT1A
T2 sequence (P08908 1-422): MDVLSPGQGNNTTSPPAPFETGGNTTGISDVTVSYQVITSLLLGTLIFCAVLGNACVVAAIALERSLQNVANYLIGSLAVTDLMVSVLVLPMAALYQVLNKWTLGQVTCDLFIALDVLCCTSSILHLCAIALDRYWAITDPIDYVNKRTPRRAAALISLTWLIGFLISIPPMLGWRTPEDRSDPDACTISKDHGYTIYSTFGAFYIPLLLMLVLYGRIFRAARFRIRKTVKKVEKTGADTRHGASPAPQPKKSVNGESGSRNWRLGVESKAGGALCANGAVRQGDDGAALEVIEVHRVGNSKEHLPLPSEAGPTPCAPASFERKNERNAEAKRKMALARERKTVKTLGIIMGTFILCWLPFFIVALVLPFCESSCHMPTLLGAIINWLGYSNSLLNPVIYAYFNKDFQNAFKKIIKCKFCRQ

5-HT1D = 5-HT1D (Homo sapiens, UniProt P28221); experiment: NIMH PDSP binding screen; details: read-out: Inhibition (%) 5-HT1D
5-HT2A = 5-HT2A (Homo sapiens, UniProt P28223); experiment: NIMH PDSP binding screen; details: read-out: Inhibition (%) 5-HT2A
5-HT2B = 5-HT2B (Homo sapiens, UniProt P41595); experiment: NIMH PDSP binding screen; details: read-out: Inhibition (%) 5-HT2B
5-HT2C = biological target: T3, 5-HT2C (Homo sapiens, UniProt P28335); experiment: NIMH PDSP binding screen; details: read-out: Inhibition (%) 5-HT2C
T3 sequence (P28335 33-458): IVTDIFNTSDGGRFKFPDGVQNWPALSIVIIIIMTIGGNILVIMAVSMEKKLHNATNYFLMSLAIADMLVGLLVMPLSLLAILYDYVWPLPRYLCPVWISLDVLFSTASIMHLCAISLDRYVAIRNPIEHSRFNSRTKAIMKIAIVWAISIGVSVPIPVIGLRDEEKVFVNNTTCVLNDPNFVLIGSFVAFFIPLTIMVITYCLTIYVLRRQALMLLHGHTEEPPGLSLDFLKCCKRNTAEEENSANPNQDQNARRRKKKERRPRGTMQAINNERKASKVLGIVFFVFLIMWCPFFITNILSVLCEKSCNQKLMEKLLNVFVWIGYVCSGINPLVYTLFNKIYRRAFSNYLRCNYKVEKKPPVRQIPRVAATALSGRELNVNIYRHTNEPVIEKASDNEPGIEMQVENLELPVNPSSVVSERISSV

5-HT4 = 5-HT4 (Homo sapiens, UniProt Q13639); experiment: NIMH PDSP binding screen; details: read-out: Inhibition (%) 5-HT4
male Sprague-Dawley rats = experiment: Home cage wheel running; format: in vivo, rat; details: 3 mg/kg intraperitoneal, vs vehicle, n = 8/group

Mu opioid (MOR), sequence (P35372 whole entry): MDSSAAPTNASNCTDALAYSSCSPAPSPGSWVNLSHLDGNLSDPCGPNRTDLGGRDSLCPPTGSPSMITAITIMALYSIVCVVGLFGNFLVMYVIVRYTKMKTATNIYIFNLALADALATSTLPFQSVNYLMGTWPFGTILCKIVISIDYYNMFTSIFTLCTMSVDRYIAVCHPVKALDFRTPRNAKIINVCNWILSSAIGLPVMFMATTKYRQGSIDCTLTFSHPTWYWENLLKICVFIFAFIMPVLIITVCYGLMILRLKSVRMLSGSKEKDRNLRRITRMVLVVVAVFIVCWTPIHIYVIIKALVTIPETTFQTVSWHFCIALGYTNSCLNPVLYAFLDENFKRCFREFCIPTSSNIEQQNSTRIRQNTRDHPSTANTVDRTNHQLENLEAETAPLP
5-HT1D, sequence (P28221 whole entry, species assumed): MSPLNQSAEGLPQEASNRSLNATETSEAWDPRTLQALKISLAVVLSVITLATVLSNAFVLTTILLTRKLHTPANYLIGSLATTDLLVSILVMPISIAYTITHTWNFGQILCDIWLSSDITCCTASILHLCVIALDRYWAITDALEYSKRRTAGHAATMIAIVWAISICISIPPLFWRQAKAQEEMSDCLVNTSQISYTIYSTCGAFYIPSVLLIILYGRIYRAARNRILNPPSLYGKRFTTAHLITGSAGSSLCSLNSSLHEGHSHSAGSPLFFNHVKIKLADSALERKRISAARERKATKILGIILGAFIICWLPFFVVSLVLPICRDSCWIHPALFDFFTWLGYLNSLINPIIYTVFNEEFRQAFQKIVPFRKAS
5-HT2B, sequence (P41595 whole entry, species assumed): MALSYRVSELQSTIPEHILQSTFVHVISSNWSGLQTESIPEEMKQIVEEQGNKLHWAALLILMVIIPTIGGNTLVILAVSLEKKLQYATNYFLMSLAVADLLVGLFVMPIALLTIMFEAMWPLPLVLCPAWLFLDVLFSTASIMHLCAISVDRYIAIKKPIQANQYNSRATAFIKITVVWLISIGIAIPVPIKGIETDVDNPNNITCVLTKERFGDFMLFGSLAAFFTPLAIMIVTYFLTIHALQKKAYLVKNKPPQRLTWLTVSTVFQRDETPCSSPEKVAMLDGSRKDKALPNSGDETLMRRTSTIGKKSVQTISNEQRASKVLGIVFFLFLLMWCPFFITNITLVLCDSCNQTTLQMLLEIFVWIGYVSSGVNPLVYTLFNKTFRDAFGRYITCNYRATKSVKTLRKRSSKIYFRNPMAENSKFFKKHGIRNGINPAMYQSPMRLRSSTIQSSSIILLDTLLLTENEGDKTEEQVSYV
5-HT4, sequence (Q13639 whole entry, species assumed): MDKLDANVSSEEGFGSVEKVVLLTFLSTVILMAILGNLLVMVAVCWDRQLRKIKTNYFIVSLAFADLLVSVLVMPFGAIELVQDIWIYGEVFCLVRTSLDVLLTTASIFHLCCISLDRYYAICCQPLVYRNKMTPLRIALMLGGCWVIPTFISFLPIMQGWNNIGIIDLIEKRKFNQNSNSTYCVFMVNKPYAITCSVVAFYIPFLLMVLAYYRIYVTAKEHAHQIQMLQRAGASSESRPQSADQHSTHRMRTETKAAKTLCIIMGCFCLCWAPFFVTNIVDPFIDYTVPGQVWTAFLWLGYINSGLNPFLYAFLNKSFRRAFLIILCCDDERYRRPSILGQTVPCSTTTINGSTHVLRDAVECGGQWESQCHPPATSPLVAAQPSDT
5-HT2A, sequence (P28223 whole entry, species assumed): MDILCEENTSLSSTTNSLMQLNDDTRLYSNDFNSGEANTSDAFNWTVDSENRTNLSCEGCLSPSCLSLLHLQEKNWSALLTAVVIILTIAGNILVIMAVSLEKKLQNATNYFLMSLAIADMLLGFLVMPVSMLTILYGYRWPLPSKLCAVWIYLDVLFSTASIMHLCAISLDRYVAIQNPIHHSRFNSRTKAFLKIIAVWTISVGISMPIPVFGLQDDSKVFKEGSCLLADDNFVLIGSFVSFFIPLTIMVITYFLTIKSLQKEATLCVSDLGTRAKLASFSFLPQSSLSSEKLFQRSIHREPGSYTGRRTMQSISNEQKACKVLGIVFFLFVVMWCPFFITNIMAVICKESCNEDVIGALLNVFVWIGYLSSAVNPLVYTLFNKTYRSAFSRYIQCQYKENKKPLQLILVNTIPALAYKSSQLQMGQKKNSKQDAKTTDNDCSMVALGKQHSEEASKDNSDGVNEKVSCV

O=C(Nc1ccc(-c2cnc3ccccc3n2)cc1)C1CCN(S(=O)(=O)c2ccccc2Cl)CC1 [Compound 4m, 1-((2-chlorophenyl)sulfonyl)-N-(4-(quinoxalin-2-yl)phenyl)piperidine-4-carboxamide]
IC50 (human sEH): 0.7 nM
half-life at 1 µM [1]: 32 min
microsomal CLint at 1 µM [1]: 42.8 µL/min/mg
inhibition at 10 µM (Mu opioid (MOR)): -1 ± 1.63%
inhibition at 10 µM (5-HT1A): -18 ± 14.6%
inhibition at 10 µM (5-HT1D): -8.07 ± 3.46%
inhibition at 10 µM (5-HT2A): 1.96 ± 1.88%
inhibition at 10 µM (5-HT2B): -4.41 ± 7.06%
inhibition at 10 µM (5-HT2C): -18.2 ± 3.45%
inhibition at 10 µM (5-HT4): 29.6 ± 23.2%
wheel revolutions in the 15 min after drug injection (male Sprague-Dawley rats): significantly lower
